According to ChEMBL document CHEMBL4689842, “EUbOPEN Chemogenomics Library wave 1” (2021):

Tested on: U2OS
Test: Multiplex assay against U2OS
Assay type: toxicity, cell-based
Settings: human
How it was run: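 Values for tubulin, mitochondrial-mass and membrane-permeability phenotypes are per cents of cells with healthy nuclei. These cells were identified by CellPathfinder machine-learning gating of live cells that had been stained at seeding with Hoechst33342, BioTracker Green Microtubule Cytoskeleton Dye, MitoTracker Red and Annexin V Alexa Fluor 680 and imaged on a CQ1 microscope at 37°C and 5% CO2 after compound addition. The gating first set Hoechst high-intensity objects apart from normal cells, then split normal cells into healthy, pyknosed or fragmented nuclei, and pyknosed cells into mitotic or apoptotic.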

[1] = 12 h, 1 µM, compound concentration 1 uM, replicate 1
[2] = 12 h, 1 µM, compound concentration 1 uM, replicate 2
[3] = 12 h, 10 µM, compound concentration 10 uM, replicate 1
[4] = 12 h, 10 µM, compound concentration 10 uM, replicate 2
[5] = 24 h, 1 µM, compound concentration 1 uM, replicate 1
[6] = 24 h, 1 µM, compound concentration 1 uM, replicate 2
[7] = 24 h, 10 µM, compound concentration 10 uM, replicate 1
[8] = 24 h, 10 µM, compound concentration 10 uM, replicate 2
[9] = 48 h, 1 µM, compound concentration 1 uM, replicate 1
[10] = 48 h, 1 µM, compound concentration 1 uM, replicate 2
[11] = 48 h, 10 µM, compound concentration 10 uM, replicate 1
[12] = 48 h, 10 µM, compound concentration 10 uM, replicate 2

SMILES: Oc1cccc(-c2nc(N3CCOCC3)c3oc4ncccc4c3n2)c1 [PI-103]
- Population Apoptotic (%) [1]: 73%
- Population Fragmented Nuclei (%) [1]: 20%
- Population Healthy Nuclei (%) [1]: 67%
- Population Hoechst High Intensity Objects (%) [1]: 11%
- Population Membrane Permeable-Phenotype (%) [1]: 8%
- Population Mitochondria Different-Phenotype (%) [1]: 7%
- Population Mitotic Cells (%) [1]: 26%
- Population Normal (%) [1]: 88%
- Population Pyknosed Nuclei (%) [1]: 12%
- Population Tubulin-Different-Phenotype (%) [1]: 14%
- Total Cell Count [1]: 224
- Population Apoptotic (%) [2]: 47%
- Population Fragmented Nuclei (%) [2]: 10%
- Population Healthy Nuclei (%) [2]: 63%
- Population Hoechst High Intensity Objects (%) [2]: 5%
- Population Membrane Permeable-Phenotype (%) [2]: 2%
- Population Mitotic Cells (%) [2]: 52%
- Population Normal (%) [2]: 94%
- Population Pyknosed Nuclei (%) [2]: 26%
- Population Tubulin-Different-Phenotype (%) [2]: 0%
- Total Cell Count [2]: 73
- Population Apoptotic (%) [3]: 42%
- Population Fragmented Nuclei (%) [3]: 20%
- Population Healthy Nuclei (%) [3]: 47%
- Population Hoechst High Intensity Objects (%) [3]: 6%
- Population Membrane Permeable-Phenotype (%) [3]: 35%
- Population Mitochondria Different-Phenotype (%) [3]: 63%
- Population Mitotic Cells (%) [3]: 57%
- Population Normal (%) [3]: 93%
- Population Pyknosed Nuclei (%) [3]: 31%
- Population Tubulin-Different-Phenotype (%) [3]: 80%
- Total Cell Count [3]: 168
- Population Apoptotic (%) [4]: 36%
- Population Fragmented Nuclei (%) [4]: 18%
- Population Healthy Nuclei (%) [4]: 39%
- Population Hoechst High Intensity Objects (%) [4]: 5%
- Population Membrane Permeable-Phenotype (%) [4]: 33%
- Population Mitochondria Different-Phenotype (%) [4]: 59%
- Population Mitotic Cells (%) [4]: 63%
- Population Normal (%) [4]: 94%
- Population Pyknosed Nuclei (%) [4]: 41%
- Population Tubulin-Different-Phenotype (%) [4]: 83%
- Total Cell Count [4]: 69
- Population Apoptotic (%) [5]: 56%
- Population Fragmented Nuclei (%) [5]: 21%
- Population Healthy Nuclei (%) [5]: 61%
- Population Hoechst High Intensity Objects (%) [5]: 8%
- Population Membrane Permeable-Phenotype (%) [5]: 7%
- Population Mitochondria Different-Phenotype (%) [5]: 4%
- Population Mitotic Cells (%) [5]: 43%
- Population Normal (%) [5]: 91%
- Population Pyknosed Nuclei (%) [5]: 16%
- Population Tubulin-Different-Phenotype (%) [5]: 11%
- Total Cell Count [5]: 224
- Population Apoptotic (%) [6]: 75%
- Population Fragmented Nuclei (%) [6]: 14%
- Population Healthy Nuclei (%) [6]: 69%
- Population Hoechst High Intensity Objects (%) [6]: 6%
- Population Membrane Permeable-Phenotype (%) [6]: 3%
- Population Mitochondria Different-Phenotype (%) [6]: 3%
- Population Mitotic Cells (%) [6]: 25%
- Population Normal (%) [6]: 93%
- Population Tubulin-Different-Phenotype (%) [6]: 1%
- Total Cell Count [6]: 73
- Population Apoptotic (%) [7]: 54%
- Population Fragmented Nuclei (%) [7]: 25%
- Population Healthy Nuclei (%) [7]: 40%
- Population Hoechst High Intensity Objects (%) [7]: 10%
- Population Membrane Permeable-Phenotype (%) [7]: 20%
- Population Mitochondria Different-Phenotype (%) [7]: 62%
- Population Mitotic Cells (%) [7]: 45%
- Population Normal (%) [7]: 89%
- Population Pyknosed Nuclei (%) [7]: 34%
- Population Tubulin-Different-Phenotype (%) [7]: 74%
- Total Cell Count [7]: 196
- Population Apoptotic (%) [8]: 50%
- Population Fragmented Nuclei (%) [8]: 28%
- Population Healthy Nuclei (%) [8]: 24%
- Population Hoechst High Intensity Objects (%) [8]: 4%
- Population Membrane Permeable-Phenotype (%) [8]: 44%
- Population Mitochondria Different-Phenotype (%) [8]: 75%
- Population Mitotic Cells (%) [8]: 49%
- Population Normal (%) [8]: 95%
- Population Pyknosed Nuclei (%) [8]: 47%
- Population Tubulin-Different-Phenotype (%) [8]: 89%
- Total Cell Count [8]: 80
- Population Apoptotic (%) [9]: 70%
- Population Fragmented Nuclei (%) [9]: 18%
- Population Healthy Nuclei (%) [9]: 64%
- Population Hoechst High Intensity Objects (%) [9]: 7%
- Population Membrane Permeable-Phenotype (%) [9]: 7%
- Population Mitochondria Different-Phenotype (%) [9]: 6%
- Population Mitotic Cells (%) [9]: 29%
- Population Normal (%) [9]: 92%
- Population Pyknosed Nuclei (%) [9]: 17%
- Population Tubulin-Different-Phenotype (%) [9]: 16%
- Total Cell Count [9]: 222
- Population Apoptotic (%) [10]: 63%
- Population Fragmented Nuclei (%) [10]: 10%
- Population Healthy Nuclei (%) [10]: 75%
- Population Hoechst High Intensity Objects (%) [10]: 4%
- Population Membrane Permeable-Phenotype (%) [10]: 8%
- Population Mitochondria Different-Phenotype (%) [10]: 4%
- Population Mitotic Cells (%) [10]: 36%
- Population Normal (%) [10]: 95%
- Population Pyknosed Nuclei (%) [10]: 13%
- Population Tubulin-Different-Phenotype (%) [10]: 8%
- Total Cell Count [10]: 72
- Population Apoptotic (%) [11]: 70%
- Population Fragmented Nuclei (%) [11]: 35%
- Population Healthy Nuclei (%) [11]: 26%
- Population Hoechst High Intensity Objects (%) [11]: 15%
- Population Membrane Permeable-Phenotype (%) [11]: 37%
- Population Mitochondria Different-Phenotype (%) [11]: 48%
- Population Mitotic Cells (%) [11]: 29%
- Population Normal (%) [11]: 84%
- Population Pyknosed Nuclei (%) [11]: 38%
- Population Tubulin-Different-Phenotype (%) [11]: 56%
- Total Cell Count [11]: 215
- Population Apoptotic (%) [12]: 68%
- Population Fragmented Nuclei (%) [12]: 26%
- Population Hoechst High Intensity Objects (%) [12]: 12%
- Population Membrane Permeable-Phenotype (%) [12]: 85%
- Population Mitochondria Different-Phenotype (%) [12]: 77%
- Population Mitotic Cells (%) [12]: 31%
- Population Normal (%) [12]: 87%
- Population Pyknosed Nuclei (%) [12]: 47%
- Population Tubulin-Different-Phenotype (%) [12]: 88%
- Total Cell Count [12]: 86
